Fibroblast inh = blocks proliferation of human lung fibroblasts. LL 47 human lung fibroblast viability, ATP luminescence; hits give low values. viability, % at 10 µM. 1.1% of 85,000 active. AID 719;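 active means viability at or below 50% in the single dose screen; inactive means viability above 50%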;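 further: compound exposure lasted 72 h before the ATP readout; 100% = median luminescence of untreated cell-only wells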
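Benchmarks: Cell-only wells, no compound | Test system: LL 47 human lung fibroblasts, passage 12 or lower | Input: 1,150 cells/well | Measured by: CellTiter-Glo luminescence measuring cellular ATP | Medium: IMEM, 15% FBS supplement | Schedule: Overnight attachment after seeding, then 72 h compound exposure at 37 °C | Doses: Compound addition at 0.1% DMSO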
PTEN del growth = suppresses growth of cells with PTEN deletion; HCT116 PTEN-null viability, CellTiter-Glo, 60 h; hits give low values; viability, % at 10 µM; 1.2% of 140,000 active; AID 827;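 active means viability at or below a set limit, 4 SD under the median of all tested compounds, cut at about 3.7% in these data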;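 further: PTEN knockout HCT116 line with beta catenin targeted HCT116 as companion control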
H69AR growth 86K = blocks growth of human H69AR lung tumor cells. 6% of 85,000 active. H69AR lung tumor viability, ATP luminescence, 72 h; hits give low values. viability, % at 10 µM;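 active means viability at or below 40%; inactive means viability above 40%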;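 further: multidrug resistant small cell line overexpressing MRP-1 efflux transporter; 100% = mean luminescence of untreated control wells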
bCat KO growth = beta-catenin-lacking colon tumor cell growth suppression | AID 818 | HCT116 beta-catenin knockout viability, CellTiter-Glo, 60 h; hits give low values | viability, % at 10 µM | 1.5% of 140,000 active;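 active means viability at or under a set limit, the compound median less 4 SD, cut at about 6% in these data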;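 further: 0% = Hyamine 1622 control at 20 µM and 100% = untreated cell control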
HUVEC prolif 384 = human endothelial cell proliferation inhibition; HUVEC proliferation, CellTiter-Glo luminescence, 72 h; hits give low values; viability, % at 10 µM (by protocol); 1.1% of 86,000 active; AID 648;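 active means viability at or below 30%; inactive means viability above 30%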;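 further: 100% = median luminescence of DMSO-only cell control wells on each plate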
An asterisk follows results filed as active; nt = no result given. Only a selection was taken, and hits are over-represented in it overall.

SMILES	Fibroblast inh	PTEN del growth	H69AR growth 86K	bCat KO growth	HUVEC prolif 384
O=C(CCS(=O)(=O)c1ccccc1)Nc1nc(-c2ccccn2)cs1	56	nt	4.0*	nt	70
Cc1ccc(-n2c(-c3ccc(Br)cc3)c[n+]3c2CCc2ccc4cccnc4c2-3)cc1	21*	0.8*	2.8*	1.5*	14*
COc1ccc(-c2nn3c(-c4ccc(F)cc4)nnc3s2)cc1	95	94	70	96	107
Cc1ccc(Sc2ccc(/C=N/O)cc2[N+](=O)[O-])cc1	73	83	1.1*	77	76
O=C(NCC(c1cccs1)N1CCOCC1)c1ccccc1NS(=O)(=O)c1ccc(Br)cc1 (configuration not stated)	nt	33	nt	31	nt
CCC(=O)Nc1c(C#N)c2nc3ccccc3nc2n1C1CCCCC1	94	65	85	60	98
CC(=O)CCS(=O)(=O)c1ccc(Oc2ccc(S(=O)(=O)CCC(C)=O)cc2)cc1	11*	78	1.3*	63	94
Cc1nn(Cc2ccc(F)cc2)c(Cl)c1/C=N/NC(=O)c1cccnc1	nt	99	nt	99	nt
N#C/C(=C/c1ccc(N2CCCCCC2)o1)c1ccc(Cl)cc1	48*	64	101	52	105
O=C(CCNc1cccc(Cl)c1)c1ccco1	97	38	2.2*	50	92
COc1ccccc1N(C)S(=O)(=O)c1ccc(C(=O)OCC(=O)NCCC2=CCCCC2)cc1	nt	89	nt	89	nt
COC(=O)CSc1nc2cc(OC)ccc2cc1C#N	89	27	75	18	72
COc1ccc2[nH]c(C)c(CCN(Cc3cccs3)C(=S)Nc3ccccc3)c2c1	93	55	69	60	76
COc1ccc(OC)c(C(=O)c2ccc(C(=O)Nc3cccc4ccccc34)cc2)c1	nt	76	nt	80	nt
COc1ccc(OC)c(S(=O)(=O)Nc2ccc(O)c3ccccc23)c1	55	2.0*	1.9*	1.8*	2.3*
O=C(NC1CCCc2ccccc21)c1cncc(Br)c1 (configuration not stated)	107	99	86	108	117
COC(=O)c1cccc(NS(=O)(=O)c2ccc(OC)c(OC)c2)c1C	97	93	108	89	98
Cc1ccc(-n2nnnc2C(Cl)(Cl)c2nnnn2-c2ccc(C)cc2)cc1	nt	1.3*	nt	1.8*	nt
CCOc1ccc(-c2nc(C)c(C(C)=O)n2O)cc1	102	87	86	85	96
CC(=O)O[C@]1(C(C)=O)CC[C@H]2[C@@H]3C[C@H](C)C4=CC(=O)CC[C@]4(C)[C@H]3CC[C@@]21C	91	74	5.1*	72	102
C=CCn1c(SCC(=O)Nc2ccc(-c3nc4ccc(C)cc4s3)cc2)nnc1-c1ccccc1	nt	90	nt	100	nt
C/C(=N\NC(=S)Nc1cc(S(=O)(=O)N2CCOCC2)ccc1Cl)c1ccccc1F	nt	60	nt	59	nt
CCc1ccc(-c2cn(-c3nc(C)cc(C)n3)c(=N)o2)cc1	84	61	1.2*	70	59
CCn1c(/C=C/N(C)c2ccccc2)[n+](CC)c2ccc(Cl)cc21	nt	5	nt	3.8*	nt
Cc1noc(/C=C/c2ccco2)c1S(=O)(=O)N1CCC(C(=O)N(C)Cc2ccccc2)CC1	98	68	71	74	94
SMILES	Fibroblast inh	PTEN del growth	H69AR growth 86K	bCat KO growth	HUVEC prolif 384
Cc1csc(Sc2ccc([N+](=O)[O-])cc2C(=O)OCC(=O)NC2CCCC(C)C2C)n1 (configuration not stated)	101	96	8.4*	97	97
Nc1ccc(N2CCCCC2)cc1N1CCCCC1	nt	2.5*	nt	3.2*	nt
Cc1ccc(-c2nnc(-c3ccc(NC(=O)c4ccco4)cc3)o2)cc1	61	49	37*	25	74
COc1ccc(-c2cc(C(F)(F)F)n3ncc(C(=O)NCC4CCCO4)c3n2)cc1 (configuration not stated)	97	61	20*	72	99
CCC(=O)N1c2ccc(S(=O)(=O)CCC(=O)NC3CCCC3)cc2CC1C (configuration not stated)	103	96	93	88	89
Cc1ccc(C2CC(c3ccccc3OC(F)F)Nc3ncnn32)cc1 (configuration not stated)	nt	94	nt	88	nt
CC(=O)c1c(C)oc2c1C(=O)c1ccccc1C2=O	nt	1.9*	nt	2.6*	nt
COc1ccc(C(=O)c2ccc(Cl)cc2)c2ccccc12	94	73	17*	72	65
CC(C)(C)S(=O)(=O)c1cnc2c(-c3ccc(Cl)cc3)cnn2c1N	nt	1.7*	nt	2.6*	nt
Cc1cccc(N2CCN(C(=O)c3ccncc3)CC2C)c1 (configuration not stated)	101	71	29*	82	84
COc1cccc(N2CCN(C(=O)c3ccc(N4C(=O)NC5CC4(C)Oc4ccccc45)cc3)CC2)c1 (configuration not stated)	91	82	91	92	89
Cc1nnnn1CC(=O)Nc1ccccc1[N+](=O)[O-]	nt	97	nt	94	nt
COc1cccc(-n2c(=O)c3cc(OC)c(OC)cc3n(CC(=O)Nc3cc(C)[nH]n3)c2=O)c1	nt	89	nt	89	nt
CCOC(=O)c1cnc(SCc2cccc(C)c2)nc1N	96	112	80	105	102
COCCn1c(SCC(=O)N2CCCc3ccccc32)nc2cccnc21	108	81	19*	77	87
O=C(CN1CCN(c2ncc(C(F)(F)F)cc2Cl)CC1)NCCNc1ncc(C(F)(F)F)cc1Cl	102	74	3.8*	79	76
CCCC(=O)Nc1ccc2oc(-c3ccncc3)nc2c1	104	97	96	99	110
Cc1ccc2[nH]c(=O)c(CN(Cc3cccnc3)C(=O)c3ccncc3)cc2c1	88	47	28*	46	62
Cc1cccc(OCCN2CSC(=S)N(C)C2)c1	61	31	1.5*	7	21*
CCCCOc1ccc(-c2cc(C(=O)NNC(=S)NCC)c3ccccc3n2)cc1	nt	1.8*	nt	1.6*	nt
NC(N)=N/N=C/c1ccccc1	96	81	99	91	99
O=C(CSc1nc2ccccc2c(=O)n1CCCC(=O)N1CCCC1)NCc1ccco1	90	99	76	100	94
O=S(=O)(/N=C(/c1ccc(F)cc1)N1CCCCC1)c1ccc(Cl)cc1	nt	86	nt	85	nt
O=S(=O)(c1ccc(Cl)cc1)c1snnc1-c1ccccc1	6.5*	1.8*	1.9*	2.8*	7.5*
CC1=C2C3OC(=O)C(C)[C@@H]3CC[C@](C)(O)C2C2C3C4C5(C12)[C@H]1OC(=O)[C@@H](C)C1CC[C@]4(C)O[C@]5(C)[C@@H]3O (some centres not stated)	nt	92	nt	89	nt
Cc1cc(NC(=O)/C=C/c2ccc(Cl)cc2)no1	nt	77	nt	84	nt
COc1cccc2c1C(=O)C=C(C)C2=O	nt	2.9*	nt	1.8*	nt
Cn1c(NC(=O)c2cccc(Cn3cc(Cl)cn3)c2)nc2ccccc21	50*	85	37*	92	72
O=C1C=C(O)CC(c2ccco2)C1 (configuration not stated)	98	110	93	96	90
